Shown are actives, neighbours in structure and some others; about 2% of the full set was active somewhere.
MC4R ag barr = MC4R agonists recruiting beta-arrestin, primary screen, cell-based, luminescence, agonist arm of biased-ligand search. Melanocortin receptor 4 (Homo sapiens), P32245. U2OS MC4R beta-arrestin complementation; percent of melanotan II response, DMSO zero. activation, % at 8.9 µM. hit rate 0.98% among 360,000;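 active = activation above a per-plate cutoff, the mean activation of sample wells on that plate plus 3 SD, cut at about 8% in these data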
Target sequence (P32245 whole entry, looked up): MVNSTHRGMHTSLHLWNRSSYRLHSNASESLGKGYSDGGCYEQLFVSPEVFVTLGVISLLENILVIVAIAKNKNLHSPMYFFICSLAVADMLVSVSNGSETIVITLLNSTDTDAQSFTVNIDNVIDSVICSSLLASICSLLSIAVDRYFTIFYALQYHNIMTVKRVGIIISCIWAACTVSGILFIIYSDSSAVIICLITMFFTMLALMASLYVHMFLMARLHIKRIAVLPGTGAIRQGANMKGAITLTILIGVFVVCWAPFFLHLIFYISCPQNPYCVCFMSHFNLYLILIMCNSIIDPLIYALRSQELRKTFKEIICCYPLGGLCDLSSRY
UPR XBP1 act = activators of adaptive XBP1 UPR arm, primary screen, cell-based, CHO-XBP1 luciferase reporter, luminescence, uHTS. IRE1-XBP1 UPR activation; percent of tunicamycin response, DMSO as zero. hit rate 0.33% among 330,000. activation, % at 20 µM;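 active = versus positive control, 20 µM dose yields 30% or more activation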
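Test system: CHO-XBP1 luciferase reporter cells | Buffer or medium: Serum-containing F12 medium, 10% FBS | Schedule: 6 h compound exposure at 37 °C, 5% CO2 | Detection: Steady-Glo luciferase glow luminescence, 10 min after reagent addition | Read-out basis: Activation, % of tunicamycin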
UPR CHOP act = activators of apoptotic CHOP UPR arm, primary screen, cell-based, CHO-CHOP luciferase reporter, luminescence, uHTS; AID 449763, 2010; hit rate 0.34% among 330,000; UPR activation; percent of tunicamycin response over DMSO baseline; activation, % at 10 µM;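 active = at 10 µM dose, activation of 40% or more, normalized to positive control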
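Dosing – one dose, 10 µM in 0.5% DMSO · System – CHO-CHOP cells, stable luciferase reporter of PERK-eIF2a-CHOP signalling · Input – 500 cells/well · Control set – tunicamycin 10 µg/mL final as positive, DMSO-only wells as negative · Timing – 6 h compound treatment, 37 °C · Measure – % activation vs tunicamycin · Technique – luminescence read with Steady-Glo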
MC4R antag cAMP = MC4R antagonists of cAMP signaling, primary screen, cell-based, TR-FRET, antagonist arm of biased-ligand search. Melanocortin receptor 4 (Homo sapiens), P32245. MC4R-expressing cells, MTII-stimulated cAMP, LANCE TR-FRET. inhibition, % at 6.5 µM. hit rate 0.48% among 360,000. AID 540295, 2011;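 active = inhibition above its plate's cutoff, the mean of tested wells on that plate plus 3 SD, cut at about 29% in these data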
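Test system: U2OS cells stably expressing human melanocortin 4 receptor (MC4R); also added: Melanotan II challenge; compound: 6.5 µM single dose; timing: 30-min compound preincubation, 1-h Melanotan II challenge, 1-h detection, room temperature; signal: Eu-cAMP/anti-cAMP TR-FRET, emission 671 nm; repeats: one well per compound, no replicates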
Bfl-1 A1 inh = caspase 3/7 activation in MEF A1-2A-BIM cells, primary screen, A1 inhibitor project, cell-based, luminescence, HTS. Caspase-Glo 3/7 luminescence, 3 h; percent of clofoctol response, vehicle zero. caspase activation, % (test concentration not listed). hit rate 0.066% among 330,000;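 active = over half of replicate activation scores above 10%, or exactly half above 10 with the replicate mean above 10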
UPR XBP1 confirm = IRE1-XBP1 UPR arm activators, confirmation, cell-based, CHO-XBP1 luciferase reporter, luminescence, single concentration. hit rate 63% among 1,000. activation, % at 20 µM. shares compounds with UPR XBP1 act. AID 485299, 2010;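 active = reporter signal at least 30% of the positive control's activation in two or more of four replicate wells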
Hits are given with their value; – = inactive; · = no result given.

SMILES | MC4R ag barr | UPR XBP1 act | UPR CHOP act | MC4R antag cAMP | Bfl-1 A1 inh | UPR XBP1 confirm
Cc1ccc(NC(=O)c2c(C)nc3sc(C(=O)NC4CCCC4)c(N)c3c2-c2ccco2)c(C)c1 | – | 62.7 | – | – | – | 104.8
CN(C)CCCN(C(=O)CCc1ccccc1)c1nc2ccc(F)cc2s1 | – | – | – | – | – | ·
O=C(CNS(=O)(=O)c1ccccc1)NCc1ccco1 | – | – | – | – | – | ·
Nc1ccc(C(=O)Nc2ccc(OC(F)(F)C(F)F)c(NC(=O)c3ccc(N)cc3)c2)cc1 | – | – | – | – | – | ·
COc1ccc(C(=O)Oc2ccc3ccc(=O)oc3c2)cc1 | – | – | – | – | – | ·
COc1ccc(C#Cc2cnc3c(c2)C(=O)N([C@H](C)CO)C[C@@H](C)[C@H](CN(C)C(=O)CN(C)C)O3)cc1 | – | · | · | – | · | ·
CCc1nc2ccc(C(=O)NC3CCN(Cc4ccccc4)CC3)cn2c1N(C)Cc1cc2ccccc2s1 | – | · | · | – | · | ·
CC1C/C(=N/Nc2nc3ccccc3[nH]2)CC(C)(C)C1 (centres undefined) | – | 33.6 | – | – | – | 31.3
COc1ccc(/C=N/NC(=O)CSc2nnc(CCCc3ccc(OC)c(C)c3)o2)cc1 | – | – | – | – | – | ·
CCOC(=O)c1nnc(-c2ccccc2)nc1Sc1c(Cl)cccc1Cl | – | 47.3 | – | – | – | 96.7
Cc1ccc(NC(=O)Cn2c3ccc(F)cc3c3nc4n(c(=O)c32)CCS4)cc1F | – | – | – | – | – | ·
CCNC(=O)c1c(NC(=O)c2cc(-c3cc(C)ccc3O)n[nH]2)sc2c1CCCC2 | – | 42.3 | – | – | – | 74.6
Cc1ccc2nc(N(CCCN(C)C)C(=O)c3ccc(S(=O)(=O)N4CCc5ccccc5C4)cc3)sc2c1 | 8.7 | 93 | – | – | – | 49
CCOC(=O)c1c(NC(=O)COC)sc(C)c1C | – | – | – | – | – | ·
C#CCn1c(=NC(=O)c2ccc(Br)s2)sc2cccc(OC)c21 | – | 73.4 | – | – | – | 72.9
CCOC(=O)N1CCN(CCC(=O)c2ccc(Cl)cc2)CC1 | – | – | – | – | – | ·
Cc1ccc(Cn2ccc(NC(=O)c3cc(-c4ccc(Br)cc4)on3)n2)cc1 | – | – | – | – | – | ·
CC(C)C[C@H](NC(=O)c1nc[nH]c1C(=O)N[C@@H](CC(C)C)C(=O)OC(C)(C)C)C(=O)OC(C)(C)C | – | 44.9 | – | – | – | –
CC(C)Cc1nc2oc3c(NCCCN4CCOCC4)ncnc3c2c2c1CCC2 | – | – | – | – | – | ·
CN(C)CCCN(C(=O)c1ccc(S(=O)(=O)N2CCc3ccccc3C2)cc1)c1nc2ccc(F)cc2s1 | 17.1 | 31.3 | – | – | 30.0 | 71.2
CCOC(=O)c1nnc(-c2ccc(C)cc2)nc1Sc1ccc(Cl)cc1 | – | 47.2 | – | – | – | –
C[C@H]1[C@H](C)CC[C@]2(C(=O)O)CC[C@]3(C)C(=CC[C@@H]4[C@@]5(C)CC[C@H](O)C(C)(C)[C@@H]5CC[C@]43C)[C@H]12 | – | 39 | – | – | – | –
CCN=C1SC(CC(=O)NC(C)C)C(=O)N1CC (centres undefined) | – | – | – | – | – | ·
CCCn1c(SCc2nc3sc(C)c(C)c3c(=O)[nH]2)nc2ccccc2c1=O | – | 78 | – | – | – | 180
N=c1n(CC(=O)c2ccc([N+](=O)[O-])cc2)c2ccccc2n1Cc1ccccc1 | – | 140.2 | – | – | – | –
SMILES | MC4R ag barr | UPR XBP1 act | UPR CHOP act | MC4R antag cAMP | Bfl-1 A1 inh | UPR XBP1 confirm
COc1ccc(CC(=O)Oc2ccc(Br)cc2F)cc1S(=O)(=O)N1CCOCC1 | – | – | – | – | – | ·
COc1ccc(N2CCN(Cc3nc(N)nc(Nc4ccc(C)c(Cl)c4)n3)CC2)cc1 | – | 32.8 | – | – | – | 62.0
CC(C)(C)c1ccc(S(=O)(=O)Nc2ccc(C(O)(C(F)(F)F)C(F)(F)F)cc2)cc1 | – | · | · | – | · | ·
COc1cc(OC)cc(C(=O)Nc2cc(-c3cn4cccnc4n3)ccc2C)c1 | – | – | – | – | – | ·
CCOC(=S)SCC(=O)Nc1nc(-c2ccc(Br)cc2)cs1 | – | 93.0 | – | – | – | 164.1
CC(C)CNc1ncnc2c1ncn2[C@H]1CN(Cc2ccc(-c3ccccc3)cc2)C[C@@H](CO)O1 | – | · | · | – | · | ·
CC(=O)NC(c1cccc(F)c1)c1nc(-c2ccoc2)cs1 (centres undefined) | – | · | · | – | · | ·
CCCCC1=CC2=C(c3ccco3)C(=O)C(C)(OC(=O)c3ccc(OC)cc3)C(=O)C2=CN1CC(C)C (centres undefined) | – | 33 | – | – | – | –
C=CCN1C(=O)/C(=C2/Sc3ccc(OC)cc3N2C)SC1=Nc1cccc(O)c1 | – | 48 | – | – | – | 81
Cc1cc(C)c2sc(N(CCCN(C)C)C(=O)c3ccc(S(=O)(=O)N4CCCc5ccccc54)cc3)nc2c1 | – | 31.2 | – | – | – | 54.0
N#C/C(=C/c1ccc(N2CCCC2)c([N+](=O)[O-])c1)c1nc2ccccc2[nH]1 | – | 131 | – | – | – | 87
CCCCNc1c(-c2ccc(-c3ccc(C(C)=O)cc3)c(OC)c2)nc2cc(C)ccn12 | – | 40 | – | – | – | 38
COc1ccc(C(=O)Nc2cccc(/C=C/c3nc4ccccc4c(=O)[nH]3)c2)cc1 | – | 52.5 | – | – | – | 69.0
COc1ccc(-c2[nH]c(-c3ccc(Cl)cc3)nc2SCC(=O)Nc2nccs2)cc1 | – | 46 | – | – | – | –
Cc1ccc(Cl)cc1N1CCN(Cc2nc3c(c(=O)[nH]c(=O)n3C)n2CCc2ccccc2)CC1 | – | 45.8 | – | – | – | 55.4
Cc1ccc(C(=O)Nc2ccccc2N2CCCCC2)cc1 | – | – | – | – | – | ·
Cc1cc(CN(Nc2ccccc2)c2ccccc2)cc(C)n1 | – | · | · | – | · | ·
N#Cc1cnn2c1nc(N1CCCCC1)c1ccccc12 | – | 46.8 | – | – | – | 41.2
CCOC(=O)Nc1nc(-c2ccccc2)c(C(=O)c2ccccc2)s1 | – | 31 | – | – | – | –
O=C(CSc1nc2ccccc2c(=O)n1-c1ccccc1)N1CCc2ccccc21 | – | 35.9 | – | – | – | 42.0

Screening results: PubChem BioAssay, several laboratories
